The record followed here is ChEMBL document CHEMBL1136888, “Design, synthesis, and biological evaluation of novel diarylalkyl amides as TRPV1 antagonists” (Bioorg Med Chem, 2009).

For the experiment, the target named is Transient receptor potential cation channel subfamily V member 1 (Rattus norvegicus, UniProt O35433). Put plainly: Antagonist activity at TRPV1 in Sprague-Dawley rat DRG neuron assessed as reduction of capsaicin-stimulated 45Ca2+ uptake. The format is functional. An outline of the steps: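 Neonatal Sprague-Dawley rat DRG neurons (all spinal levels) dissociated with collagenase/trypsin and cultured 3 days with C6 glioma-conditioned medium. Washed in HEPES (10 mM, pH 7.4) Ca/Mg-free HBSS. Exposed to 45Ca2+ plus 0.5 µM capsaicin with compound for 10 min at room temperature. Cells washed, SDS-lysed, scintillation counted.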
Chain of Transient receptor potential cation channel subfamily V member 1 (O35433 whole entry): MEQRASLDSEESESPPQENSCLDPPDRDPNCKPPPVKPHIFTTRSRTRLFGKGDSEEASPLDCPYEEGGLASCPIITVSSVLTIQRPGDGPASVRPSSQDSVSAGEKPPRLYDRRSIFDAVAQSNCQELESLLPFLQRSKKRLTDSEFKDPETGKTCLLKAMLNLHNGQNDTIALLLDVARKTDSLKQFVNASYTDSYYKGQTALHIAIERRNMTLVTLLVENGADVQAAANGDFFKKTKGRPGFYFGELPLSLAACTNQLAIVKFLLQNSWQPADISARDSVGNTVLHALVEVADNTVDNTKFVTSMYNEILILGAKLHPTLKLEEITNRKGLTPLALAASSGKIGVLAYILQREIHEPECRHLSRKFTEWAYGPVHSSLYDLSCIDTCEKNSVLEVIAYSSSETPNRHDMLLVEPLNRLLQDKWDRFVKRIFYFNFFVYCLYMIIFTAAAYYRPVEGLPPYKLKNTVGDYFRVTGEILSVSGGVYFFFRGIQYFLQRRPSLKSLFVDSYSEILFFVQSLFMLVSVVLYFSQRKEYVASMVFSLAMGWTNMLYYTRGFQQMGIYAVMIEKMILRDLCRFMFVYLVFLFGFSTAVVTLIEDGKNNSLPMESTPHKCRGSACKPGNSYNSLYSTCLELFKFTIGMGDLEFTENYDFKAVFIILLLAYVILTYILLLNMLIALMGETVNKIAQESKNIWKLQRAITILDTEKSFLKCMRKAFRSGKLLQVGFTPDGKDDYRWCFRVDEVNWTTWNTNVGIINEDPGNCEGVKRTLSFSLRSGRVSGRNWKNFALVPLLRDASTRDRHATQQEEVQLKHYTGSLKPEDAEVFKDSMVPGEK

By IC50 is commonly meant the point on the concentration scale where inhibition reaches its midpoint. In the case of `CC(C)(C)c1ccc(CNC(=O)NCc2ccc(NS(C)(=O)=O)c(F)c2)cc1`, the IC50 worked out at 710 nM. On to `CS(=O)(=O)Nc1ccc(CNC(=O)/C=C/c2ccc(I)cc2)cc1F`, for which the IC50 was over 10000 nM. Regarding `CC(C)(C)c1ccc(CCC(=O)NCc2cc(F)c(NS(C)(=O)=O)c(C#N)c2)cc1`, the IC50 was found to be 85 nM. In the case of `CC(C)(C)c1ccc(CNC(=O)CCc2ccc(NS(C)(=O)=O)c(F)c2)cc1` it was 2800 nM. As for `CC1(C)Cc2cc(CCC(=O)NCc3ccc(NS(C)(=O)=O)c(F)c3)ccc2O1`, the figure is over 10000 nM; as for `CS(=O)(=O)Nc1ccc(CNC(=O)CCc2ccccc2)cc1F`, over 10000 nM. As for `CC1(C)Cc2cc(/C=C/C(=O)NCc3ccc(NS(C)(=O)=O)c(F)c3)ccc2O1`, the figure is 4300 nM; as for `CC(C)(C)c1cc(/C=C/C(=O)NCc2ccc(NS(C)(=O)=O)c(F)c2)c2c(c1)CCCO2`, 920 nM.

Consider `CC1(C)CCC(C)(C)c2cc(CCC(=O)NCc3cc(F)c(NS(C)(=O)=O)c(C#N)c3)ccc21`, for which the half-maximal inhibitory concentration (IC50) is 57 nM. As for `CC(C)(C)c1cc2c(c(CCC(=O)NCc3ccc(NS(C)(=O)=O)c(F)c3)c1)OCCC2`, the figure is 280 nM; as for `CC(C)(C)c1ccc(CCC(=O)NCc2ccc(NS(C)(=O)=O)c(F)c2)cc1`, 170 nM.

For `CC(C)Cc1ccc(CCC(=O)NCc2ccc(NS(C)(=O)=O)c(F)c2)cc1`, the half-inhibitory concentration (IC50) turned out to be 640 nM. With `CC1(C)CCc2cc(/C=C/C(=O)NCc3ccc(NS(C)(=O)=O)c(F)c3)ccc2O1`, the IC50 came out at 1400 nM. As for `CC1(C)CCc2cc(CCC(=O)NCc3ccc(NS(C)(=O)=O)c(F)c3)ccc2O1`, the figure is 7200 nM. As for `CS(=O)(=O)Nc1ccc(CNC(=O)CCc2ccc(CC3CC3)cc2)cc1F`, the figure is 360 nM; as for `CS(=O)(=O)Nc1ccc(CNC(=O)CCc2ccc(C(F)(F)F)cc2)cc1F`, 4600 nM; as for `CS(=O)(=O)Nc1ccc(CNC(=O)CCc2cc(C(F)(F)F)cc(C(F)(F)F)c2)cc1F`, 2500 nM. As for `CC1(C)CCC(C)(C)c2cc(/C=C/C(=O)NCc3ccc(NS(C)(=O)=O)c(F)c3)ccc21`, the figure is 340 nM. On to `CC1(C)CCC(C)(C)c2cc(CCC(=O)NCc3ccc(NS(C)(=O)=O)c(F)c3)ccc21`, for which the IC50 is 180 nM.

Consider `CC(C)(C)c1cc(/C=C/C(=O)NCc2ccc(NS(C)(=O)=O)c(F)c2)c2c(c1)CCO2`, for which the IC50 is 1500 nM. Turning to `CC(C)Oc1ccc(CCC(=O)NCc2ccc(NS(C)(=O)=O)c(F)c2)cc1`, the half-inhibitory concentration (IC50) was over 10000 nM. Take `CC(C)(C)Oc1ccc(CCC(=O)NCc2ccc(NS(C)(=O)=O)c(F)c2)cc1`: the concentration for half-maximal inhibition (IC50) was over 10000 nM. As for `CS(=O)(=O)Nc1ccc(CNC(=O)CCc2ccc(Br)cc2)cc1F`, the figure is over 10000 nM; as for `CC(C)(C)c1cc2c(c(CCC(=O)NCc3ccc(NS(C)(=O)=O)c(F)c3)c1)OCC2`, 5000 nM. Turning to `CC1(c2ccc(CCC(=O)NCc3cc(F)c(NS(C)(=O)=O)c(C#N)c3)cc2)CC1`, the half-inhibitory concentration (IC50) worked out at 210 nM.

As to `CC(C)(C)c1cc(CCC(=O)NCc2ccc(NS(C)(=O)=O)c(F)c2)cc(C(C)(C)C)c1`, the IC50 was 200 nM.

For the molecule `CC1(c2ccc(/C=C/C(=O)NCc3ccc(NS(C)(=O)=O)c(F)c3)cc2)CC1`, the IC50 is 390 nM.
